Where “and” joins values, the source holds several entries; their conditions need not be identical. Equal values may be shown once. Calls of active or inactive are those of the source.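 The calls were made as follows: active = IC50 of 10 µM or lower on HIF-2a in both cell lines, but not on HIF-1a; inactive = the rest, including compounds also potent on HIF-1a.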
Columns and labels:
Assay in all cases: HIF reporter inhibition across pancreatic and renal lines – cell-based, luminescence, MIAPaCa-2, 786-0, panel, SAR follow-up (AID 652011)
HIF1a = settings: MIAPaCa-2/PANC HIF reporter, luciferase luminescence, desferoxamine, overnight
Summary of the method: (§1)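 Probe or stimulus: desferoxamine stimulus; times: overnight seeding and compound exposure, 37 °C, 5% CO2, 10-min detection; signal: One-Glo luciferase luminescence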

HIF2a PANC = settings: MIAPaCa-2/PANC HIF reporter, luciferase luminescence, desferoxamine, overnight
Summary of the method: as §1

[1] = target: Endothelial PAS domain-containing protein 1 (Homo sapiens) (UniProt Q99814); settings: MIAPaCa-2/PANC HIF reporter, luciferase luminescence, desferoxamine, overnight; HIF2a PANC cells; mean of runs
Summary of the method: as §1

[2] = run 1, individual run IC50, panel line
[3] = run 2, individual run IC50, panel line

Chain of Endothelial PAS domain-containing protein 1 (Homo sapiens) (Q99814 whole entry, looked up, the tested form may be a part): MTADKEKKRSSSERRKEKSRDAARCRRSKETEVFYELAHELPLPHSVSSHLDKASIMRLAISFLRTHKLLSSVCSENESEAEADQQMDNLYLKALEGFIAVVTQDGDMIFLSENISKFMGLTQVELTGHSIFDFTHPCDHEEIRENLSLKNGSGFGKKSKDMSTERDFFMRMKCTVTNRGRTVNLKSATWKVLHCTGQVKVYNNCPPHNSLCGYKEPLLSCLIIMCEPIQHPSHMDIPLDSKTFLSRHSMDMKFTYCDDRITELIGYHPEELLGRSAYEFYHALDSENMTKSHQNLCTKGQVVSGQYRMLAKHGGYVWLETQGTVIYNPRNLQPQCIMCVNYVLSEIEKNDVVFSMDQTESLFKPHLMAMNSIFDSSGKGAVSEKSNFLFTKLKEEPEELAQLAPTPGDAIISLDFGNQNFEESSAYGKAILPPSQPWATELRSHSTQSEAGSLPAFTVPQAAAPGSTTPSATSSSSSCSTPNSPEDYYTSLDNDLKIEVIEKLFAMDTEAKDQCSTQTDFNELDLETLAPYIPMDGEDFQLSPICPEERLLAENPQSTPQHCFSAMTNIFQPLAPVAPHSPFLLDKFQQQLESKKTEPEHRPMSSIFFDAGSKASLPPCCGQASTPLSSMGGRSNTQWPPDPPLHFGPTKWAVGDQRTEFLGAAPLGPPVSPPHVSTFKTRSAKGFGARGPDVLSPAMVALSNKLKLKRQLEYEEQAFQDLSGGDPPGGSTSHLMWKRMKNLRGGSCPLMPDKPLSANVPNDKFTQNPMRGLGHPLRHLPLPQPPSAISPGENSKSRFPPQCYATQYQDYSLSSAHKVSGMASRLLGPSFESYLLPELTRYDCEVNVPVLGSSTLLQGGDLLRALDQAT

| SMILES | IC50 (HIF1a; [2]) | IC50 (HIF1a; [3]) | IC50 (HIF2a PANC; [2]) | IC50 (HIF2a PANC; [3]) | IC50 [1] |
| --- | --- | --- | --- | --- | --- |
| O=C(CCc1nc(-c2ccccc2)no1)NC1CC1 | > 99 µM | > 99 µM | > 99 µM | > 99 µM | > 99 µM (inactive) |
| CC(C)(C)c1ccc(-c2noc(CCC(=O)NCC3CCCO3)n2)cc1 (configuration not stated) | > 99 µM | > 99 µM | < 0.19 µM | < 0.19 µM | < 0.19 µM |
| CCNC(=O)CCc1nc(-c2ccc(OCC)cc2)no1 | > 99 µM | > 99 µM | > 99 µM | > 99 µM | > 99 µM (inactive) |
| C=CCNC(=O)CCc1nc(-c2ccc(C(C)(C)C)cc2)no1 | > 99 µM | > 99 µM | < 10 µM | < 0.19 µM | < 0.19 µM |
| CC(C)(C)c1ccc(-c2noc(CCC(N)=O)n2)cc1 | > 99 µM | > 99 µM | < 0.19 µM | < 0.19 µM | < 0.19 µM |
| CC(C)(C)c1ccc(-c2noc(CCC(=O)NC3CCC3)n2)cc1 | > 99 µM | > 99 µM | < 10 µM | < 0.19 µM | < 0.19 µM |
| CCc1ccc(-c2noc(CCC(=O)NC)n2)cc1 | > 99 µM | > 99 µM | > 99 µM | > 99 µM | > 99 µM (inactive) |
| CCCCc1ccc(-c2noc(CCC(=O)NC)n2)cc1 | > 99 µM | > 99 µM | > 99 µM | > 99 µM | > 99 µM (inactive) |
| CN(C)C(=O)CCc1nc(-c2ccc(C(C)(C)C)cc2)no1 | > 99 µM | > 99 µM | > 99 µM | > 99 µM | > 99 µM (inactive) |
| CCc1ccc(-c2noc(CCC(=O)NC(C)(C)C)n2)cc1 | > 99 µM | > 99 µM | > 99 µM | > 99 µM | > 99 µM (inactive) |
| CCNC(=O)CCc1nc(-c2ccccc2C)no1 | > 99 µM | > 99 µM | > 99 µM | > 99 µM | > 99 µM (inactive) |
| CC(C)c1ccc(-c2noc(CCC(=O)NC3CC3)n2)cc1 | > 99 µM | > 99 µM | > 99 µM | > 99 µM | > 99 µM (inactive) |
| CNC(=O)CCc1nc(-c2ccc(C)cc2)no1 | > 99 µM | > 99 µM | 48 µM | > 99 µM | inactive |
| CC(C)CNC(=O)CCc1nc(-c2ccc(C(C)(C)C)cc2)no1 | > 99 µM | > 99 µM | < 0.19 µM | < 0.19 µM | < 0.19 µM |
| CNC(=O)CCc1nc(-c2ccc(C(C)(C)C)cc2)no1 | > 99 µM | > 99 µM | < 0.19 µM | > 99 µM | inactive |
| CC(C)(C)NC(=O)CCc1nc(-c2ccccc2)no1 | > 99 µM | > 99 µM | > 99 µM | > 99 µM | > 99 µM (inactive) |
| CNC(=O)CCc1nc(-c2ccccc2)no1 | > 99 µM | > 99 µM | > 99 µM | > 99 µM | > 99 µM (inactive) |
| CCNC(=O)CCc1nc(-c2cccc(C)c2)no1 | > 99 µM | > 99 µM | > 99 µM | > 99 µM | > 99 µM (inactive) |
| CC(C)(C)c1ccc(-c2noc(CCC(=O)N3CCOCC3)n2)cc1 | > 99 µM | > 99 µM | > 99 µM | > 99 µM | > 99 µM (inactive) |
| CCOc1ccc(-c2noc(CCC(=O)NC)n2)cc1 | > 99 µM | > 99 µM | 1.72 µM | 0.673 µM | 1.2 µM |
| CCNC(=O)CCc1nc(-c2ccc(CC)cc2)no1 | > 99 µM | > 99 µM | > 99 µM | > 99 µM | > 99 µM (inactive) |
| CCCCc1ccc(-c2noc(CCC(=O)NC(C)(C)C)n2)cc1 | > 99 µM | > 99 µM | < 0.19 µM | < 0.19 µM | < 0.19 µM |
| CCNC(=O)CCc1nc(-c2c(Cl)cccc2Cl)no1 | > 99 µM | > 99 µM | > 99 µM | > 99 µM | > 99 µM (inactive) |
| CCNC(=O)CCc1nc(-c2ccc(C(C)(C)C)cc2)no1 | > 99 µM | > 99 µM | > 99 µM and < 10 µM | < 0.19 µM |  |

Second part, the molecule after the results:

| IC50 (HIF1a; [2]) | IC50 (HIF1a; [3]) | IC50 (HIF2a PANC; [2]) | IC50 (HIF2a PANC; [3]) | IC50 [1] | SMILES |
| --- | --- | --- | --- | --- | --- |
| > 99 µM | > 99 µM | > 99 µM | > 99 µM | > 99 µM (inactive) | CCNC(=O)CCc1nc(-c2ccccc2)no1 |
| > 99 µM | > 99 µM | > 99 µM | < 0.19 µM | inactive | CCCCc1ccc(-c2noc(CCC(=O)NC3CC3)n2)cc1 |
| > 99 µM | > 99 µM | > 99 µM | < 0.19 µM | inactive | CCCNC(=O)CCc1nc(-c2ccc(C(C)(C)C)cc2)no1 |
| > 99 µM | > 99 µM | > 99 µM | > 99 µM | > 99 µM (inactive) | CCC(C)NC(=O)CCc1nc(-c2ccc(C(C)C)cc2)no1 (configuration not stated) |
| > 99 µM | > 99 µM | > 99 µM | > 99 µM | > 99 µM (inactive) | CNC(=O)CCc1nc(-c2ccc(OC)cc2)no1 |
| > 99 µM | > 99 µM | < 0.19 µM |  |  | CC(C)(C)c1ccc(-c2noc(CCC(=O)NCc3ccco3)n2)cc1 |
| > 99 µM | > 99 µM | > 99 µM | > 99 µM | > 99 µM (inactive) | CC(C)c1ccc(-c2noc(CCC(=O)NC(C)(C)C)n2)cc1 |
| > 99 µM | > 99 µM | < 0.19 µM | < 0.19 µM | < 0.19 µM | CCCCc1ccc(-c2noc(CCC(=O)NCC)n2)cc1 |
| > 99 µM | > 99 µM | < 0.19 µM | 0.573 µM | 0.573 µM | CC(C)(C)NC(=O)CCc1nc(-c2ccc(C(C)(C)C)cc2)no1 |
| > 99 µM | > 99 µM | > 99 µM | > 99 µM | > 99 µM (inactive) | O=C(O)CCc1nc(-c2ccccc2)no1 |
| > 99 µM | > 99 µM | > 99 µM | > 99 µM | > 99 µM (inactive) | CNC(=O)CCc1nc(-c2ccc(Cl)cc2)no1 |
| > 99 µM | > 99 µM | > 99 µM | > 99 µM | > 99 µM (inactive) | CNC(=O)CCc1nc(-c2ccc(F)cc2)no1 |
| > 99 µM | > 99 µM | > 99 µM | > 99 µM | > 99 µM (inactive) | CCNC(=O)CCc1nc(-c2cccc(OC)c2)no1 |
| > 99 µM | > 99 µM | > 99 µM | > 99 µM | > 99 µM (inactive) | CCNC(=O)CCc1nc(-c2ccccc2Cl)no1 |
| > 99 µM | > 99 µM | < 0.19 µM | < 0.19 µM | < 0.19 µM | CNC(=O)CCc1nc(-c2ccc(C(C)C)cc2)no1 |
| > 99 µM | > 99 µM | < 10 µM | < 0.19 µM | < 0.19 µM | CC(C)(C)c1ccc(-c2noc(CCC(=O)NC3CC3)n2)cc1 |
| > 99 µM | > 99 µM | > 99 µM | > 99 µM | > 99 µM (inactive) | CCC(C)NC(=O)CCc1nc(-c2ccccc2)no1 (configuration not stated) |
| > 99 µM | > 99 µM | < 10 µM | < 0.19 µM | < 0.19 µM | CC(C)NC(=O)CCc1nc(-c2ccc(C(C)(C)C)cc2)no1 |
| > 99 µM | > 99 µM | < 0.19 µM | < 0.19 µM | < 0.19 µM | CC(C)(C)c1ccc(-c2noc(CCC(=O)Nc3ccccc3)n2)cc1 |
| > 99 µM | > 99 µM | > 99 µM | 38.2 µM | inactive | CC(C)(C)c1ccc(-c2noc(CCC(=O)N3CCCCC3)n2)cc1 |
| > 99 µM | > 99 µM | > 99 µM | > 99 µM | > 99 µM (inactive) | CCc1ccc(-c2noc(CCC(=O)NC(C)CC)n2)cc1 (configuration not stated) |
| > 99 µM | > 99 µM | > 99 µM | > 99 µM | > 99 µM (inactive) | CCC(C)NC(=O)CCc1nc(-c2ccc(C(C)(C)C)cc2)no1 (configuration not stated) |
| > 99 µM | > 99 µM | > 99 µM | > 99 µM | > 99 µM (inactive) | CCc1ccc(-c2noc(CCC(=O)NC3CC3)n2)cc1 |
| > 99 µM | > 99 µM | > 99 µM | > 99 µM | > 99 µM (inactive) | CCN(CC)C(=O)CCc1nc(-c2ccc(C(C)(C)C)cc2)no1 |
| > 99 µM | > 99 µM | < 0.19 µM | < 0.19 µM | < 0.19 µM | CCCCc1ccc(-c2noc(CCC(=O)NC(C)CC)n2)cc1 (configuration not stated) |
| > 99 µM | > 99 µM | > 99 µM | > 99 µM | > 99 µM (inactive) | CCNC(=O)CCc1nc(-c2ccc(C(C)C)cc2)no1 |
| > 99 µM | > 99 µM | > 99 µM | > 99 µM | > 99 µM (inactive) | CCNC(=O)CCc1nc(-c2cccc(F)c2)no1 |
